From ChEMBL document CHEMBL4732262, “Identification of two novel thiophene analogues as inducers of autophagy mediated cell death in breast cancer cells” (Bioorg Med Chem, 2021) come the findings set out here.

Assay [1] concerns MCF7. The assay is described as follows: Cytotoxicity against human MCF7 cells assessed as reduction in cell viability after 24 hrs by MTT assay. The class given is functional, cell-based. Particulars: MCF7, 24 h. The procedure, abridged: (§1)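 Cells seeded ~5 × 10^3 per well in 96-well plates, exposed to 0–40 µM for 24 h. MTT added at 0.5 mg/ml for 3 h, formazan dissolved in DMSO, absorbance read at 540 nm. IC50 taken from plotted curves. Duplicate wells, two independent repeats. MCF7 grown in DMEM, MDA-MB-231 in RPMI, both with 10% FBS at 37 °C and 5% CO2.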

For assay [2], the system named is MDA-MB-231. The assay is described as follows: Cytotoxicity against human MDA-MB-231 cells assessed as reduction in cell viability after 24 hrs by MTT assay. Conditions: MDA-MB-231, 24 h. The class given is functional, cell-based. The procedure, abridged: as §1
(In general: Formazan colour is commonly taken as a measure of viable cells.)

For assay [3], the system named is MCF7. The assay is described as follows: Induction of apoptosis in human MCF7 cells assessed as early apoptotic cells at 2.5 uM after 24 hrs by annexin V-FITC/Propidium iodide staining based flow cytometric analysis (reference value: 3.94%). The assay is classed as functional. (In flow cytometry, cells or beads pass a laser one at a time.)
The subject of assay [4] is MCF7. Kind of assay: Induction of apoptosis in human MCF7 cells assessed as late apoptotic cells at 2.5 uM after 24 hrs by annexin V-FITC/Propidium iodide staining based flow cytometric analysis (reference value: 0.2%). The class given is functional.
Assay [5] deals with MCF7. The assay is described as follows: Induction of apoptosis in human MCF7 cells assessed as necrotic cells at 2.5 uM after 24 hrs by annexin V-FITC/Propidium iodide staining based flow cytometric analysis (reference value: 1.22%). The assay is classed as functional.
Assay [6] relates to MDA-MB-231. The assay is described as follows: Induction of apoptosis in human MDA-MB-231 cells assessed as early apoptotic cells at 2.5 uM after 24 hrs by annexin V-FITC/Propidium iodide staining based flow cytometric analysis (reference value: 1.54%). The class given is functional.
Assay [7] deals with MDA-MB-231. The assay is described as follows: Induction of apoptosis in human MDA-MB-231 cells assessed as late apoptotic cells at 2.5 uM after 24 hrs by annexin V-FITC/Propidium iodide staining based flow cytometric analysis (reference value: 0.08%). The assay is classed as functional.
For assay [8], the system named is MDA-MB-231. The assay is described as follows: Induction of apoptosis in human MDA-MB-231 cells assessed as necrotic cells at 2.5 uM after 24 hrs by annexin V-FITC/Propidium iodide staining based flow cytometric analysis (reference value: 0.65%). The assay is classed as functional.
Assay [9] concerns MCF7. Kind of assay: Induction of autophagy in human MCF7 cells assessed as LC3-2 to LC3-1 protein ratio at 2.5 uM after 24 hrs by Western blot analysis (reference value: 0.22 to 0.8). The class given is functional.
In assay [10] the test system is MCF7. The assay is described as follows: Induction of apoptosis in human MCF7 cells assessed as increase in cell death at 2.5 uM after 24 hrs by EtBr/AO staining based fluorescence microscopic method. The assay is classed as functional. Put shortly: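 ~5 × 10^4 MCF7 cells on coverslips given 2.5 µM for 24 h, then PBS-washed and stained with 1:1 ethidium bromide/acridine orange (0.4 mg/ml each). Viewed by fluorescence microscopy, excitation 480 nm with a 515–530 nm barrier filter. Apoptotic, necrotic and viable cells scored from 200 cells per sample.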

Assay [11] concerns MCF7. The assay is described as follows: Induction of apoptotic in human MCF7 cells assessed as increase in Bim protein expression at 2.5 uM after 24 hrs by Western blot analysis. The class given is functional, cell-based. The procedure, abridged:
(§2)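 MCF7 or MDA-MB-231 cells given 2.5 µM or DMSO for 24 h, then lysed in RIPA buffer. Immunoblots probed overnight at 4 °C, followed by infrared-labelled secondary antibody for 1 h at 37 °C. Bands imaged and quantified densitometrically, with GAPDH as loading control. Representative of two independent experiments.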
In general terms: Immunoblotting shows a protein as a band on a membrane.

For assay [12], the system named is MCF7. The assay is described as follows: Induction of autophagy in human MCF7 cells assessed as increase in Beclin1 protein expression at 2.5 uM after 24 hrs by Western blot analysis. The class given is functional, cell-based. The procedure, abridged:
as §2

For assay [13], the system named is MCF7. The assay is described as follows: Induction of autophagy in human MCF7 cells assessed as increase in LC3-2 to LC3-1 protein ratio at 2.5 uM after 24 hrs by Western blot analysis. The class given is functional, cell-based. The procedure, abridged:
(§3)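 MCF7 cells (~5 × 10^6) left untreated (DMSO control) or exposed to 2.5 µM compound for 24 h. Lysed in RIPA buffer, probed overnight at 4 °C, then given infrared-tagged secondary antibodies for 1 h at 37 °C and imaged by infrared scanning. LC3-II/I ratio and p62 taken by densitometry with GAPDH as loading control. Two independent experiments.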

The subject of assay [14] is MCF7. The assay is described as follows: Induction of autophagy in human MCF7 cells assessed as increase in p62 degradation at 2.5 uM after 24 hrs by Western blot analysis. The class given is functional, cell-based. The procedure, abridged:
as §3

For assay [15], the system named is MCF7. Kind of assay: Induction of autophagy in human MCF7 cells expressing GFP tagged LC3-2 assessed as increase in […] puncta formation at 2.5 uM after 24 hrs by confocal microscopic analysis. The class given is functional, cell-based. Put shortly: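 MCF7 cells (~1 × 10^6) at 70% confluency on glass-bottom dishes were transiently transfected with GFP-LC3 (Lipofectamine 3000). 24 h later they received 2.5 µM compound or DMSO for another 24 h. Nuclei were stained with Hoechst 33342 and lysosomes with LysoTracker Red DND-99, then imaged by live-cell confocal microscopy. LC3 puncta were counted in at least 10 cells from 3 fields. Two independent experiments.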

The subject of assay [16] is MCF7. Kind of assay: Induction of autophagy in human MCF7 cells assessed as increase in Bcl2L11 mRNA expression at 2.5 uM after 24 hrs by RT-PCR analysis. The class given is functional, cell-based. Put shortly:
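MCF7 cells given 2.5 µM or DMSO for 24 h. Total RNA extracted with TRIzol and reverse-transcribed, then SYBR Green qPCR across 34 autophagy-regulatory genes (95 °C 10 min; 40 cycles of 95 °C 15 s and 60 °C 1 min). Relative expression by 2^-ΔΔCt against housekeeping genes and DMSO control, shown as log2. Two independent experiments.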

The subject of assay [17] is MCF7 (Homo sapiens). Kind of assay: Induction of apoptosis in human MCF7 cells assessed as increase in cell death at 2.5 uM after 24 hrs by EtBr/AO staining based fluorescence microscopic method.
For assay [18], the system named is MCF7. Kind of assay: Cytotoxicity against human MCF7 cells assessed as reduction in cell viability at 100 uM after 24 hrs by MTT assay. The assay is classed as functional, cell-based.
Assay [19] relates to MDA-MB-231. The assay is described as follows: Cytotoxicity against human MDA-MB-231 cells assessed as reduction in cell viability at 100 uM after 24 hrs by MTT assay. The assay is classed as functional, cell-based.

Structures are written as SMILES. pIC50: −log10 of the molar value. The source made the active and inactive calls. No cut-off for these calls is given here.

For orientation: pIC50 means −log10 of the IC50, conventionally taken in molar units. As for `O=C1C(=O)c2occc2-c2c1ccc1ccccc21`, the pIC50 was 4.80 in [1] and 4.76 in assay [2].

Consider `Cc1cc2c3c(ccc2s1)C(=O)C(=O)c1sccc1-3`, for which the negative-log IC50 (pIC50) in [1] was 4.84; in assay [2] it was 4.69.

For the compound `Cc1cc2c3c(ccc2s1)C(=O)C(=O)c1ccsc1-3`, the negative-log IC50 (pIC50) was 4.76 in assay [1] and 4.63 in assay [2].

`Cc1coc2c1C(=O)C(=O)c1c-2ccc2c(C)cccc12` [TANSHINONE I]: the negative logarithm of the IC50 (pIC50) in [1] and in assay [2] was 5.10 throughout. In addition, the Activity in assay [3] stood at 14.3%; in [4], 0.91%; in assay [5], 3.63%; in assay [6], 1.44%; in assay [7], 0.18%; in assay [8] it was 3.56%. Besides, the Ratio in [9] came out at 0.61.

With `COc1ccc2ccc3c(c2c1)-c1ccsc1C(=O)C3=O`, the figures for the negative logarithm of the IC50 (pIC50) in [1] and in assay [2] were 5.10 and 5.22, respectively. In addition, the Activity in assay [3] is 4.39%; in assay [4], 0.55%; in [5] it was 1.85%; in [6] it was 1.8%; in [7], 0.13%; in [8], 1.19%. Further, the outcome in assay [10], in assay [11], in assay [13], in assay [14], in assay [15] and in assay [16] was Active. In addition, the outcome in [17] was Active. Also, the result in assay [12] was inactive. Besides, the Ratio in [9] is given as 11.1.

On to `Cc1coc2c1C(=O)C(=O)c1c-2ccc2c1CCCC2(C)C` [TANSHINONE IIA], for which the pIC50 in assay [1] and in [2] was 5.11 each time. For the same compound, the Activity in [3] is on record as 2.9%; in assay [4], 0.31%; in [5] it was 5.27%; in [6] it was 9.23%; in assay [7] it was 0.34%; in [8] it was 2.11%. Besides, the outcome in assay [10] and in assay [17] was Active. For the same compound, the Ratio in [9] is given as 1.46.

For `CCN(CC)CCCC(C)Nc1ccnc2cc(Cl)ccc12` (centres undefined), the result in assay [18] and in assay [19] was Active.

Consider `O=C1C(=O)c2c(ccc3ccccc23)-c2ccoc21`, for which the results for the negative logarithm of the IC50 (pIC50) in assay [1] and in [2] were 4.84 and 4.68, respectively.

On to `O=C1C(=O)c2ccc3ccccc3c2-c2sccc21`, for which the results for the pIC50 in assay [1] and in [2] were 4.89 and 4.81, respectively.
